Data from ChEMBL document CHEMBL4177755, “Combating Drug-Resistant Fungi with Novel Imperfectly Amphipathic Palindromic Peptides” (J Med Chem, 2018).
≈ marks a conversion by molar mass, not a printed value. Calls of active or inactive are those of the source. The calls are words filed in the database; no cut-off is given here.

Experiments:
Salmonella typhimurium [1] = assay: Bactericidal activity against Salmonella typhimurium ATCC 14028; assay type: functional, Salmonella enterica subsp. enterica serovar Typhimurium; settings: Salmonella enterica, read-out: MBC99.9
Method in brief: (§1)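 Wells from the 24 h, 37 °C MHB microdilution plates (bacteria at a final (0.5−1) × 10^5 CFU/mL; peptide diluted in 0.2% BSA) were plated on agar and incubated overnight. MBC is the lowest concentration killing >99.9% of cells. Each test was reproduced at least 3 times.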

Staphylococcus aureus [2] = assay: Bactericidal activity against Staphylococcus aureus ATCC 29213; assay type: functional; settings: read-out: MBC99.9; method in brief: as §1
[3] = Bactericidal activity against Salmonella pullorum ATCC 7913; assay type: functional, Salmonella enterica subsp. enterica serovar Pullorum; settings: Salmonella enterica, read-out: MBC99.9; method in brief: as §1
Escherichia coli [4] = assay: Antibacterial activity against Escherichia coli ATCC 25922 after 18 hrs in presence of 25% human heat-inactivated serum by broth dilution method; assay type: functional; settings: ATCC 25922, 18 h
Escherichia coli [5] = assay: Antibacterial activity against Escherichia coli ATCC 25922 after 18 hrs in presence of NaCl by broth dilution method; assay type: functional; settings: ATCC 25922, 18 h
[6] = test system: Staphylococcus epidermidis; assay: Antibacterial activity against Staphylococcus epidermidis ATCC 12228 after 24 hrs; assay type: functional; settings: ATCC 12228, 24 h
Method in brief: (§2)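 Broth microdilution. Mid-log bacteria in MHB at a final (0.5−1) × 10^5 CFU/mL were mixed with equal volumes of peptide serially diluted in 0.2% BSA. Plates were incubated 24 h at 37 °C and read at A492. MIC is the lowest concentration inhibiting 95% of growth. Each test was repeated at least 3 times.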

Escherichia coli [7] = assay: Antibacterial activity against Escherichia coli ATCC 25922 after 18 hrs in presence of FeCl3 by broth dilution method; assay type: functional; settings: ATCC 25922, 18 h
[8] = test system: Staphylococcus epidermidis; assay: Bactericidal activity against Staphylococcus epidermidis ATCC 12228; assay type: functional; settings: read-out: MBC99.9; method in brief: as §1
Escherichia coli [9] = assay: Antibacterial activity against Escherichia coli ATCC 25922 after 18 hrs in presence of 50% human heat-inactivated serum by broth dilution method; assay type: functional; settings: ATCC 25922, 18 h
Escherichia coli [10] = assay: Bactericidal activity against Escherichia coli 1005; assay type: functional; settings: read-out: MBC99.9; method in brief: as §1
Staphylococcus aureus [11] = assay: Bactericidal activity against Staphylococcus aureus ATCC 25923; assay type: functional; settings: read-out: MBC99.9; method in brief: as §1
Staphylococcus aureus [12] = assay: Antibacterial activity against Staphylococcus aureus ATCC 29213 after 24 hrs; assay type: functional; settings: ATCC 29213, 24 h
Method in brief: (§3)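 Modified NCCLS broth microdilution. Mid-log bacteria at (0.5−1) × 10^5 CFU/mL in MHB were mixed 1:1 with peptide serially diluted in 0.2% BSA and incubated 24 h at 37 °C. Absorbance was read at 492 nm; MIC is the lowest concentration inhibiting 95% of growth. At least 3 repeats.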

Escherichia coli [13] = assay: Antibacterial activity against Escherichia coli ATCC 25922 after 18 hrs in presence of NH4Cl by broth dilution method; assay type: functional; settings: ATCC 25922, 18 h
Salmonella typhimurium [14] = assay: Antibacterial activity against Salmonella typhimurium ATCC 14028 after 24 hrs; assay type: functional, Salmonella enterica subsp. enterica serovar Typhimurium; settings: Salmonella enterica, ATCC 14028, 24 h; method in brief: as §2
Lipid bilayer [15] = assay: Binding affinity to phosphatidylcholine/cholesterol large unilamellar vesicle assessed as induction of calcein leakage at 2 to 32 uM after 15 mins by spectrofluorophotometric method; settings: 0.25 h
Method in brief: (§4)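 Large unilamellar vesicles were made from PG/CL/PE (2:1:7), PC/PE/PI/ergosterol (5:4:1:2) or PC/cholesterol (10:1), loaded with 70 mM calcein in Tris/NaCl/EDTA buffer at pH 7.4, frozen and thawed 20 times, and extruded through 100 nm filters. Free dye was removed by gel filtration, and peptide-induced calcein release was measured.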

Lipid bilayer [16] = assay: Binding affinity to phosphatidylglycerol/cardiolipin/phosphatidylethanolamine large unilamellar vesicle assessed as induction of calcein leakage at 2 to 32 uM after 15 mins by spectrofluorophotometric method; method in brief: as §4
Escherichia coli [17] = assay: Antibacterial activity against Escherichia coli ATCC 25922 after 18 hrs in presence of 12.5% human heat-inactivated serum by broth dilution method; assay type: functional; settings: ATCC 25922, 18 h
Escherichia coli [18] = assay: Antibacterial activity against Escherichia coli ATCC 25922 after 24 hrs; assay type: functional; settings: ATCC 25922, 24 h; method in brief: as §2
Escherichia coli [19] = assay: Antibacterial activity against Escherichia coli 1005 after 24 hrs; assay type: functional; settings: Escherichia coli, 1005, 24 h; method in brief: as §2
Staphylococcus aureus [20] = assay: Antibacterial activity against methicillin-resistant Staphylococcus aureus ATCC 4330 after 24 hrs; assay type: functional; settings: ATCC 4330, 24 h; method in brief: as §3
Staphylococcus aureus [21] = assay: Antibacterial activity against Staphylococcus aureus ATCC 25923 after 24 hrs; assay type: functional; settings: ATCC 25923, 24 h; method in brief: as §3
Escherichia coli [22] = assay: Bactericidal activity against Escherichia coli ATCC 25922; assay type: functional; settings: read-out: MBC99.9; method in brief: as §1
Escherichia coli [23] = assay: Antibacterial activity against Escherichia coli ATCC 25922 after 18 hrs in presence of MgCl2 by broth dilution method; assay type: functional; settings: ATCC 25922, 18 h
Escherichia coli [24] = assay: Antibacterial activity against Escherichia coli ATCC 25922 after 18 hrs in presence of CaCl2 by broth dilution method; assay type: functional; settings: ATCC 25922, 18 h
[25] = Antibacterial activity against Salmonella pullorum ATCC 7913 after 24 hrs; assay type: functional, Salmonella enterica subsp. enterica serovar Pullorum; settings: Salmonella enterica, ATCC 7913, 24 h; method in brief: as §2
Escherichia coli [26] = assay: Antibacterial activity against Escherichia coli ATCC 25922 after 18 hrs in presence of ZnCl2 by broth dilution method; assay type: functional; settings: ATCC 25922, 18 h
Staphylococcus aureus [27] = assay: Bactericidal activity against methicillin-resistant Staphylococcus aureus ATCC 4330; assay type: functional; settings: read-out: MBC99.9
Method in brief: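 Bacteria at (0.5−1) × 10^5 CFU/mL in MHB were exposed to serially diluted peptide (0.2% BSA) for 24 h at 37 °C, then 50 μL aliquots were plated on agar overnight. MBC is the lowest concentration killing >99.9% of cells. At least 3 repeats.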

Escherichia coli [28] = assay: Antibacterial activity against Escherichia coli ATCC 25922 after 18 hrs in presence of KCl by broth dilution method; assay type: functional; settings: ATCC 25922, 18 h

O=C(O)c1cn(C2CC2)c2cc(N3CCNCC3)c(F)cc2c1=O [CIPROFLOXACIN]
MBC (Salmonella typhimurium [1]): 16 µM (≈ 5.3 µg/mL) | MBC (Staphylococcus aureus [2]): 4 µM (≈ 1.33 µg/mL) | MBC [3]: 4 µM (≈ 1.33 µg/mL) | MIC (Escherichia coli [4]): 2 µM | MIC (Escherichia coli [5]): 2 µM | MIC95 [6]: 2 µM (≈ 0.663 µg/mL) | MIC (Escherichia coli [7]): 4 µM | MBC [8]: 4 µM (≈ 1.33 µg/mL) | MIC (Escherichia coli [9]): 4 µM | MBC (Escherichia coli [10]): 4 µM (≈ 1.33 µg/mL) | MBC (Staphylococcus aureus [11]): 8 µM (≈ 2.65 µg/mL) | MIC95 (Staphylococcus aureus [12]): 4 µM (≈ 1.33 µg/mL) | MIC (Escherichia coli [13]): 2 µM | MIC95 (Salmonella typhimurium [14]): 8 µM (≈ 2.65 µg/mL) | Activity (Lipid bilayer [15]): Not Active | Activity (Lipid bilayer [16]): inactive | MIC (Escherichia coli [17]): 2 µM | MIC95 (Escherichia coli [18]): 2 µM (≈ 0.663 µg/mL) | MIC95 (Escherichia coli [19]): 2 µM (≈ 0.663 µg/mL) | MIC95 (Staphylococcus aureus [20]): 1 µM (≈ 0.331 µg/mL) | MIC95 (Staphylococcus aureus [21]): 8 µM (≈ 2.65 µg/mL) | MBC (Escherichia coli [22]): 4 µM (≈ 1.33 µg/mL) | MIC (Escherichia coli [23]): 8 µM | MIC (Escherichia coli [24]): 8 µM | MIC95 [25]: 2 µM (≈ 0.663 µg/mL) | MIC (Escherichia coli [26]): 2 µM | MBC (Staphylococcus aureus [27]): 1 µM (≈ 0.331 µg/mL) | MIC (Escherichia coli [28]): 2 µM
